Reference: ChEMBL document CHEMBL4699639, “Discovery of Novel 2-Aniline-1,4-naphthoquinones as Potential New Drug Treatment for Leber's Hereditary Optic Neuropathy (LHON)” (J Med Chem, 2020)
The source made the active and inactive calls. The calls are words filed in the database; no cut-off is given here.

How the values were obtained:
[1] = Cytotoxicity against C57BL/6J mouse RGC cells assessed as reduction in number of cells at 100 uM incubated for 24 hrs by Hoechst 33342 staining based counting method; type: cell-based
In short: (§1)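 Retinal explants from 6–8 month old female wild-type C57BL/6J mice, enucleated eyes placed in ice-cold HBSS. Explants incubated 24 h ex vivo in pre-warmed Neurobasal A with compounds in 0.1% DMSO, alone for toxicity or with 100 µM rotenone for activity. Hoechst 33342-stained nuclei (and anti-RBPMS-positive RGCs) counted in the central retina ganglion cell layer. Mean ± SEM, 1-way ANOVA with Tukey.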

[2] = molecular target: NAD(P)H dehydrogenase [quinone] 1 (Homo sapiens) (UniProt P15559); experiment: Substrate activity at NQO1 in human HepG2 cells assessed as reduction in cell viability by WST-1 assay; type: cell-based
SH-SY5Y [3] = experiment: Cytotoxicity against human SH-SY5Y cells assessed as reduction in cell viability incubated for 24 hrs by Celltiter-blue assay; type: cell-based
SH-SY5Y [4] = experiment: Cytotoxicity against human SH-SY5Y cells assessed as reduction in cell viability at 25 uM incubated for 24 hrs by Celltiter-blue assay; type: cell-based
In short: (§2)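 HepG2 or SH-SY5Y seeded 10×10^3 per well the day before in 1 g/L glucose medium with 2% FBS. Medium replaced with fresh 2% FBS, 1 g/L glucose medium containing compound (25 µM) for 24 h at 37 °C. CellTiter-Blue added for 4 h, fluorescence read at 560/590 nm. Viability given as % of vehicle/untreated cells. Mean ± SEM of ≥3 independent runs.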

[5] = Cytotoxicity against human HepG2 cells assessed as cell viability at 25 uM incubated for 24 hrs by Celltiter-blue assay relative to control; type: cell-based; conditions: read-out: Activity; in short: as §2
[6] = molecular target: NAD(P)H dehydrogenase [quinone] 1 (Homo sapiens) (UniProt P15559); experiment: Substrate activity at NQO1 in human HepG2 cells assessed as reduction in cell viability in presence of NQO1 inhibitor dicoumarol by WST-1 assay; type: cell-based
[7] = Suppression of rotenone-induced ATP depletion in human HepG2 cells incubated for 2 hrs by Celltiter-Glo assay; type: functional, cell-based; conditions: HepG2, 2 h
In short: (§3)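 HepG2 cells seeded 10×10^3 per well in 1 g/L glucose, 2% FBS medium the day before. Switched to glucose- and FBS-free medium containing 10 µM rotenone, with compound added at the same time, 2 h at 37 °C. ATP read by CellTiter-Glo luminescence, normalized to DMSO cells without rotenone. Mean ± SEM of ≥3 independent runs. Complex III inhibitors, where used, at 50 nM.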

HepG2 [8] = experiment: Suppression of rotenone-induced ATP depletion in human HepG2 cells assessed as increase in rescue of ATP level at 0.1 to 1 uM incubated for 2 hrs by Celltiter-Glo assay; type: functional, cell-based; conditions: dose microM 0.1-1, time 2.0 hrs; in short: as §3
HepG2 [9] = experiment: Suppression of rotenone-induced ATP depletion in human HepG2 cells assessed as rescue of ATP level at 5 uM incubated for 2 hrs in presence of complex III inhibitor antimycin by Celltiter-Glo assay; type: functional, cell-based; in short: as §3
HepG2 [10] = experiment: Suppression of rotenone-induced ATP depletion in human HepG2 cells assessed as increase in rescue of ATP level at 1 uM incubated for 2 hrs by Celltiter-Glo assay; type: functional, cell-based; in short: as §3
[11] = Cytotoxicity against […] assessed as reduction in cell viability by WST-1 assay; type: cell-based; conditions: r28
[12] = molecular target: NAD(P)H dehydrogenase [quinone] 1 (Homo sapiens) (UniProt P15559); experiment: Substrate activity at recombinant NQO1 (unknown origin) assessed as reduction in NADH level at 20 uM measured for 6 mins by microplate reader analysis
HepG2 [13] = experiment: Cytotoxicity against human HepG2 cells assessed as cell reduction in cell viability at 25 uM incubated for 24 hrs by Celltiter-blue assay; type: cell-based; conditions: hepg2, 24 h; in short: as §2
RGC = experiment: Cytoprotection against rotenone-induced C57BL/6J mouse retinal ganglion cells loss assessed as increase in cell survival at 3 uM incubated for 24 hrs by Hoechst 33342 staining based counting method; type: functional, tissue-based; conditions: in the assay text read “anti-RBPMS antibody staining” for “Hoechst 33342 staining”; in short: as §1
HepG2 [14] = experiment: Suppression of rotenone-induced ATP depletion in human HepG2 cells assessed as rescue of ATP level at 5 uM incubated for 2 hrs in presence of NQO1 irreversible inhibitor ES936 by Celltiter-Glo assay; type: functional, cell-based
HepG2 [15] = experiment: Cytotoxicity against human HepG2 cells assessed as reduction in cell viability incubated for 24 hrs by Celltiter-blue assay; type: cell-based; conditions: HepG2, 24 h
HepG2 [16] = experiment: Suppression of rotenone-induced ATP depletion in human HepG2 cells assessed as rescue of ATP level at 5 uM incubated for 2 hrs in presence of complex III inhibitor myxothiazol by Celltiter-Glo assay; type: functional, cell-based; in short: as §3
[17] = Cytotoxicity against C57BL/6J mouse RGC cells assessed as reduction in number of cells at 50 uM incubated for 24 hrs by Hoechst 33342 staining based counting method; type: cell-based; in short: as §1
SH-SY5Y [18] = experiment: Cytotoxicity against human SH-SY5Y cells assessed as reduction in cell viability by WST-1 assay; type: cell-based
[19] = Suppression of rotenone-induced ATP depletion in human HepG2 cells assessed as rescue of ATP level incubated for 2 hrs by Celltiter-Glo assay relative to control; type: functional; parameters: concentration or dose not given beside the values; in short: as §3
HepG2 [20] = experiment: Suppression of rotenone-induced ATP depletion in human HepG2 cells assessed as rescue of ATP level at 5 uM incubated for 2 hrs in presence of NQO1 inhibitor dicoumarol by Celltiter-Glo assay; type: functional, cell-based

Chain of NAD(P)H dehydrogenase [quinone] 1 (Homo sapiens) (P15559 whole entry): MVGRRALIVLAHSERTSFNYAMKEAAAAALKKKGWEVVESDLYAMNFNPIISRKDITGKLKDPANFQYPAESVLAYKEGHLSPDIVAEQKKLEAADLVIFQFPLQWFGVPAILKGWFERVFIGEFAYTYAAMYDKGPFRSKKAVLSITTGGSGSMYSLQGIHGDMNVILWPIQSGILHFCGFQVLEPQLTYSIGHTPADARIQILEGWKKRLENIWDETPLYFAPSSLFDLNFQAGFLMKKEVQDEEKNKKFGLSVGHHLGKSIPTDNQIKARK

Activity [12]: Active
Compound: CSC1=C(Nc2ccc(F)c(C(F)(F)F)c2)C(=O)c2ccccc2C1=O
Activity [1]: Toxic
Activity [2]: Active
IC50 (SH-SY5Y [3]): > 100 µM
Activity (SH-SY5Y [4]): Toxic
viability at 24 h, 25 µM [5]: 76.9%
Activity [6]: inactive
EC50 [7]: 0.36 µM
Activity (HepG2 [8]): Active
Activity (HepG2 [9]): inactive
Activity (HepG2 [10]): Active
Activity [11]: Non-Toxic
Activity (HepG2 [13]): Toxic
Activity (RGC): Active
Activity (HepG2 [14]): inactive
IC50 (HepG2 [15]): 30.5 µM
Activity (HepG2 [16]): inactive
Activity [17]: Non-Toxic
Activity (SH-SY5Y [18]): Non-Toxic
Activity [19]: 55.7%
Activity (HepG2 [20]): inactive
